The values below come from ChEMBL document CHEMBL3286344, “Bromopyrrole alkaloids isolated from the Patagonian bryozoan Aspidostoma giganteum” (J Nat Prod, 2014).

The structures appear in SMILES notation.

The nature of one test: Cytotoxicity against human 786-O cells assessed as growth inhibition by MTS assay. As to conditions: 786-0; call rule not given here. In kind it is functional, cell-based. The procedure, abridged:
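Cells seeded at 2 × 10³/well in complete medium; after 24 h, serial doses 0.05−100 μM or DMSO vehicle in medium with 2% FBS for 3 days, medium with fresh compound replaced every 2 days. Viability by MTS reduction to formazan, read as 492/620 nm absorbance ratio; IC50 derived. Cells checked mycoplasma-free by Hoechst method.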
For the compound `O=C(NC[C@@H](O)c1cc(Br)c(O)c(Br)c1)c1[nH]cc(Br)c1Br`, the IC50 entry is reported as “Not Active”.

On to `O=C(NC[C@@H](O)c1cc(Br)c(O)c(Br)c1)c1cc(Br)c(Br)[nH]1`, for which the IC50 entry is given as “Not Active”.

On to `O=C1N[C@H](O)[C@H](c2c(Br)[nH]c3ccc(Br)cc23)n2c(Br)c(Br)c(Br)c21`, for which the 50% inhibitory concentration (IC50) entry was “Not Active”.

As to `CCO[C@H](CNC(=O)c1[nH]c(Br)c(Br)c1Br)c1cc(Br)c(O)c(Br)c1`, the IC50 result was “Not Active”.

As to `O=c1c2c(Br)c(Br)cn2c(-c2cc(Br)c(O)c(Br)c2)cn1-n1cc(-c2cc(Br)c(O)c(Br)c2)n2c(Br)c(Br)cc2c1=O`, the IC50 entry is recorded as “Not Active”.

Turning to `O=C(NC[C@@H](O)c1cc(Br)c(O)c(Br)c1)c1[nH]c(Br)c(Br)c1Br`, the IC50 entry is given as “Not Active”.

Still in this test, the particulars now being: Homo sapiens, 786-0; read-out: IC50.
`COc1cccc2c1C(=O)c1c(O)c3c(c(O)c1C2=O)C[C@@](O)(C(=O)CO)C[C@@H]3O[C@H]1C[C@H](N)[C@H](O)[C@H](C)O1` [DOXORUBICIN]: the half-inhibitory concentration (IC50) was 0.13 µM.

On to `O=C(NCCc1c(Br)[nH]c2cc(Br)cc(O)c12)c1cc(Br)c(Br)[nH]1`, for which the concentration for half-maximal inhibition (IC50) is 15.1 µM.

For `CO[C@H]1NC(=O)c2c(Br)c(Br)c(Br)n2[C@H]1c1c(Br)[nH]c2ccc(Br)cc12`, the IC50 was 7.8 µM.

Consider `COc1ccc(C(=O)C(NC(=O)c2cc(Br)c(Br)[nH]2)OC)cc1Br` (stereo unspecified), for which the IC50 came out at 100 µM.

`O=c1[nH]cc(-c2c(Br)[nH]c3ccc(Br)cc23)n2c(Br)c(Br)c(Br)c12`: the IC50 was determined as 27 µM.
